The list is not random: actives were taken first. Their share in the collection is about 29%.
CYP2C19 inh – blockers of cytochrome P450 2C19 activity – biochemical, luminescence, ADME assay, primary screen | inhibition, % at 5 µM | CYP2C19 Supersomes, luciferin-H EGE luminescence, 30 min | actives 21% (n = 96,000) | P33261;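 active = CYP2C19 inhibition above a set limit at 5 µM in the primary screen, cut at about 50% in these data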
Target sequence (P33261 whole entry, looked up): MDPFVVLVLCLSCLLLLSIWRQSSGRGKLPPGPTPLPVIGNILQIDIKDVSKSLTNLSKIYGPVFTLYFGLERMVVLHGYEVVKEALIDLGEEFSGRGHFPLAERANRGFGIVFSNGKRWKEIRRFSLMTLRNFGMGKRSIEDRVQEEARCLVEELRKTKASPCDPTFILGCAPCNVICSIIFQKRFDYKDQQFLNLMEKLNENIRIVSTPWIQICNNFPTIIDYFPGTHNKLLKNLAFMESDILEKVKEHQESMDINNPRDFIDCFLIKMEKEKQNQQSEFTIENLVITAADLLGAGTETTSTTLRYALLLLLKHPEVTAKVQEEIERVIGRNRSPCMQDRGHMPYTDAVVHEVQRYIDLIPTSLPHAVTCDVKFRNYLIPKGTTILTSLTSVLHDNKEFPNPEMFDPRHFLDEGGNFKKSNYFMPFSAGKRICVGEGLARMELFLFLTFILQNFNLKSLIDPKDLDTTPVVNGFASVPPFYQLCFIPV
Ecoli WT expand – growth inhibitors of wild-type E. coli, primary screen, strain BW25113, expanded library, OD600 | OD600 absorbance | growth inhibition, % at 100 µM | actives 0.15% (n = 98,000);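 active = growth inhibition above about 50% at one test dose, limit read from the data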;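 note: growth measured after 20 h incubation at 37 °C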
tolC growth inh – growth inhibitors of E. coli tolC mutant, primary screen, strain BW25113 ΔtolC::kan, 384-well; OD615; growth inhibition, % at 10 µM (by protocol); actives 2.2% (n = 65,000); AID 573, 2007;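 active = growth inhibition at or above a cutoff equal to the mean over every tested compound plus 3 SD, cut at about 60% in these data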;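 note: growth measured after 20 h incubation at 37 °C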
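Assay system: tolC-deleted E. coli BW25113. Medium: kanamycin-containing LB broth (50 µg/mL). Dosing: 10 µM final, single dose. Timing: bacterial growth with compound for 20 h at 37 °C. Detection: A615 absorbance measurement. Read-out basis: growth inhibition in percent.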
CYP2C9 activ – human CYP2C9 activators, primary screen, biochemical, luminescence. recombinant CYP2C9, luciferin-H conversion; stronger effect = higher value; factor 1 = untreated enzyme, 0 = blocked. actives 1.4% (n = 96,000). activation factor at 5 µM;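 active = activation factor of 2 or more for CYP2C9 at a 5 µM dose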
CYP2C9 inhib – blockers of cytochrome P450 2C9 activity – biochemical, luminescence, ADME assay, primary screen | actives 20% (n = 96,000) | inhibition, % at 5 µM | CYP2C9 Supersomes, luciferin-H conversion | AID 777, 2007 | P11712;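 active = blocking of liver enzyme CYP2C9 beyond about 50% at 5 µM, limit read from the data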
CYP2C19 act – human CYP2C19 activators, primary screen, biochemical, luminescence; recombinant CYP2C19, luciferin-H EGE luminescence; stronger effect = higher value; 0 = fully inhibited enzyme, 1 = untreated enzyme; activation factor at 5 µM; AID 1025, 2008; 96,000 tested, under 10 active; Cytochrome P450 2C19 (Homo sapiens), P33261;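 active = activation factor of at least 2 at 5 µM in the primary screen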
A number is an active result; n = inactive; x = not tested or not shown.

SMILES | CYP2C19 inh | Ecoli WT expand | tolC growth inh | CYP2C9 activ | CYP2C9 inhib | CYP2C19 act
COCC(=O)N(Cc1nc2ccccc2c(=O)[nH]1)Cc1cccs1 | n | n | n | n | 52.2 | n
CCOC(=O)c1sc(=S)n(-c2ccccc2OC)c1N | n | n | n | n | 56 | n
c1ccc(OCCn2c(-c3ccco3)nc3ccccc32)cc1 | n | n | n | n | n | n
O=S(=O)(Nc1nc2ccccc2nc1NCC1CCCO1)c1cccs1 (stereo not drawn) | n | n | n | n | 92 | n
CC1(C)N=C(SCC(=O)Nc2ccc(Cl)cc2Cl)C(c2ccccc2)=N1 | 55 | n | x | n | 62 | n
Cc1ccc(C)c(N2CCN(C(=O)C3CCN(S(=O)(=O)c4cccc5nsnc45)CC3)CC2)c1 | n | n | n | n | n | n
O=C(Nc1ccc(F)cc1F)c1cc(-c2ccco2)on1 | n | n | n | n | n | n
COc1ccccc1NC(=S)NC(=O)CCCOc1ccc(Cl)cc1Cl | n | n | x | n | n | n
CCN(CC)C(=O)c1ccc(CS(=O)(=O)c2ccc(OC)cc2)o1 | x | n | n | x | x | x
CCOC(=O)c1[nH]c(C)c(C(=O)Nc2ccc(C)c(Cl)c2)c1C | x | n | n | x | x | x
COc1cc(C(=O)NCCCNc2nc3cc(C)cc(C)c3cc2C#N)cc(OC)c1OC | 57 | n | x | n | n | n
CCCN1CCN(C(=O)Cn2cccc2C(=O)c2ccccc2)CC1 | x | n | n | x | x | x
CCOC(=O)c1c(C)oc2cc(Br)c(OC(C)C(=O)OCC)cc12 (stereo not drawn) | 94 | n | n | n | 91 | n
CCOC(=O)c1nn(-c2ccc(Br)cc2)cc1C(=O)c1cccc2ccccc12 | n | n | x | n | n | n
CCC(=O)Nc1cccc(NC(=O)c2cc3ccccc3o2)c1 | 62 | n | n | n | n | n
CN(C(=O)c1ccc(=O)[nH]c1)C1(C(=O)NC2CCCCC2)CCCCC1 | n | n | n | n | n | n
COC(=O)c1sc(NC(=O)C2CCCO2)c(C(=O)OC)c1C (stereo not drawn) | 51 | n | n | n | n | n
CCCn1c(SCC(=O)Nc2nonc2C)nnc1-c1ccoc1C | 53.8 | n | x | n | n | n
O=C(c1ccco1)N1C(=O)c2cccc3cccc1c23 | n | n | n | 3.8 | n | n
N#Cc1cn(CCOc2ccccc2F)c2ccccc12 | 98 | n | 74 | n | 100 | n
Cc1[nH]nc(N=CC2=C(O)CC(c3ccco3)CC2=O)c1-c1ccccc1 (stereo not drawn) | n | n | n | n | 61 | n
CC(=O)c1cccc(Nc2nc(-c3cccc([N+](=O)[O-])c3)cs2)c1 | n | n | x | n | 57.4 | n
O=C(NCc1ccc(OC(F)(F)F)cc1)C12CN(Cc3ccccc3)CC1C(c1cccc([N+](=O)[O-])c1)=NO2 (stereo not drawn) | 76 | n | x | n | 57 | n
Cc1cc(C)n(CCO)c(=O)n1 | n | n | n | n | n | n
NS(=O)(=O)c1ccc(CCNC(=O)C2CCCCN2S(=O)(=O)c2ccccc2)cc1 (stereo not drawn) | n | n | n | n | 66 | n
SMILES | CYP2C19 inh | Ecoli WT expand | tolC growth inh | CYP2C9 activ | CYP2C9 inhib | CYP2C19 act
CCN(CC)C(=O)Cn1c(=O)n(-c2ccccc2)c(=O)n1CC(=O)N(CC)CC | n | n | n | n | n | n
CSCCC1NC(=O)NC1=O (stereo not drawn) | n | n | n | n | n | n
c1ccc(C2C3=C(CCCC3)Nc3ncnn32)cc1 (stereo not drawn) | n | n | n | n | n | n
O=C(c1ccc(Cl)cc1)N1CCCC(c2ccccc2)=N1 | n | n | x | n | n | n
Cc1ccc(OCCOCCn2ccnc2)c(Br)c1 | 99 | n | n | n | 87 | n
CCCNS(=O)(=O)c1ccc(OCC(=O)NCc2ccco2)cc1 | n | n | n | n | n | n
COC(=O)c1c(NS(=O)(=O)c2cccs2)sc2c1CCCC2 | n | n | n | n | n | n
O=C(O)/C=C\C(=O)Nc1ccccc1C#Cc1ccc(Br)cc1 | n | n | x | n | 87 | n
Cc1cc(NC(=O)CSc2nnc(-c3ccncc3)n2N)ccc1Br | n | n | n | n | 87.3 | n
Cc1ccc(C2(C(F)(F)F)N=C3Sc4cc(C)ccc4N3C(=O)N2)cc1 (stereo not drawn) | n | n | x | n | n | n
Cc1nnc(NC(=O)c2oc3c(ccc4ccccc43)c2C)s1 | n | n | x | n | n | n
O=C(c1ccc(F)cc1)C1CCN(C(=O)c2ccncc2)CC1 | 97.6 | n | n | n | 96.6 | n
O=C(CSc1cn(CCNC(=O)c2cccs2)c2ccccc12)NC1CCCC1 | 69 | n | x | n | 82 | n
Cc1nc2nc(-c3ccccc3)[nH]n2c(=O)c1Cc1ccccc1 | n | n | n | n | n | n
O=C(CCCn1c(=S)[nH]c2cc3c(cc2c1=O)OCO3)N1CCN(c2ccccc2F)CC1 | n | n | n | n | n | n
COc1ccc(-c2nc(C)ncc2-c2csc(C)n2)c(O)c1 | 54 | n | x | n | n | n
CN(C)CCNC(=O)c1c(O)c2c([nH]c1=O)CCCC2 | n | n | n | n | n | n
COc1ccccc1CNC(=O)/C=C/c1cc2c(cc1Br)OCO2 | n | n | x | n | n | n
COc1ccc(N2CCN(C(=O)C(CCSC)N=C3NS(=O)(=O)c4ccccc43)CC2)cc1 (stereo not drawn) | n | n | n | n | n | n
CC(=O)c1c(C)[nH]c(C(=O)NCCN2CCC(C)CC2)c1C | n | n | n | n | n | n
CCOC(=O)c1ccccc1OCc1cc(/C=N/n2cncn2)ccc1OC | x | n | n | x | x | x
C=CCSC1=C(C#N)C(c2ccccc2C)CC(=O)N1 (stereo not drawn) | n | n | n | n | n | n
CCOC(=O)c1cnn(-c2ccccc2)c1NC(=O)c1ccccc1C | n | n | x | n | n | n
O=C(O)CC(CC(=O)Nc1nncs1)c1ccccc1 (stereo not drawn) | n | n | n | n | n | n
CCOC(=O)N1CCN(C(=O)CSc2cc(C)nc3c(-c4ccccc4OC)c(C)nn23)CC1 | n | n | n | n | n | n
CC(OC(=O)c1cc2sccc2n1C)C(=O)NCc1ccco1 (stereo not drawn) | 90 | n | n | n | 79 | n
Cc1ccc(NC(=O)CN2C(=O)S/C(=C\c3ccc(-c4cccc(C(=O)O)c4C)o3)C2=O)cc1 | n | n | x | n | n | n
C/C(Nc1cccc(F)c1)=C(/C#N)C(N)=O | n | n | n | n | 68 | n
Cc1cc(C)n(-c2ccc(C(=O)Nc3ccc(S(=O)(=O)NCc4ccco4)cc3)cc2)n1 | n | n | n | n | 66.3 | n

Screens (PubChem BioAssay)
